Measured values: ChEMBL document CHEMBL4376883, “Discovery and Optimization of Small Molecules Targeting the Protein-Protein Interaction of Heat Shock Protein 90 (Hsp90) and Cell Division Cycle 37 as Orally Active Inhibitors for the Treatment of Colorectal Cancer” (J Med Chem, 2020)

Key:
[1] = target: Heat shock protein HSP 90-beta/Hsp90 co-chaperone Cdc37 (Homo sapiens) (UniProt P08238+Q16543); experiment: Inhibition of His-tagged HSP90/GST-tagged Cdc37 (unknown origin) protein-protein interaction at 100 uM measured after 1 hr by HTRF assay relative to control; type: protein-complex assay
Method in brief: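 His-Hsp90 and GST-Cdc37 were premixed at a final 80 nM in PBS with 200 mM KF, pH 7.4. Compound was added and the mix incubated 1 h at 37 °C, then read by HTRF. Inhibition rate was taken at 100 μM compound.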

Heat shock protein HSP90 [2] = target: T1, Heat shock protein HSP90 (Homo sapiens, UniProt P07900+P08238); experiment: Inhibition of recombinant full-length HSP90 ATPase activity N-terminal domain (9 to 236 residues) (unknown origin) expressed in Escherichia coli BL21 (DE3) measured after 1 hr by ADP hunter plus assay
Heat shock protein HSP90 [3] = target: T1, Heat shock protein HSP90; experiment: Binding affinity to recombinant […] HSP90 N-terminal domain (9 to 236 residues) (unknown origin) expressed in Escherichia coli BL21 (DE3) assessed as change in melting temperature by SYPRO dye based thermal shift assay
Method in brief: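 Hsp90 N-terminal domain (10 µM) mixed with compound at 200, 100, 50 or 10 µM in 1× PBS, pH 8.0, with 6× SYPRO Orange. Heated from room temperature to 99 °C at 1 °C/min; fluorescence read at 492 nm excitation and 610 nm emission.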

[4] = Permeability of the compound at pH 7.4 by PAMPA; type: ADME; conditions: read-out: permeability
Method in brief: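 Permeability coefficient (Pe) was measured at pH 7.4 by double-sink PAMPA.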

Heat shock protein HSP90 [5] = target: T1, Heat shock protein HSP90; experiment: Binding affinity to recombinant […] biotinylated-HSP90 N-terminal domain (9 to 236 residues) (unknown origin) expressed in Escherichia coli BL21 (DE3) by biolayer interferometry
Method in brief: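 Biotinylated Hsp90 (100 µg/mL) loaded onto streptavidin sensors prewetted 10 min in PBS with 0.05% BSA and 0.01% Tween 20. Analyte binding measured at 28 °C. Double reference subtraction applied; data fitted to a 1:1 model with K_D = K_off/K_on.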

A549 = experiment: Antiproliferative activity against human A549 cells measured after 72 hrs by CCK8 assay; type: functional, cell-based; conditions: A549, 72 h
Method in brief: (§1)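 Cells grown in RPMI 1640 with 10% FBS at 37 °C, 5% CO2; STR-authenticated and mycoplasma-checked. Seeded at 3000-5000 cells/well and left 24 h. Serial compound dilutions added for 72 h, with matched DMSO as control. Viability read by CCK8 kit using the standard protocol. IC50 values derived from at least three parallel experiments.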

L02 = experiment: Cytotoxicity against human L02 cells measured after 72 hrs by CCK8 assay; type: functional, cell-based; conditions: L02, 72 h; method in brief: as §1
[6] = Distribution coefficient, log D of the compound at pH 7.4 by potentiometric titration method; type: physicochemical; conditions: octanol/water
Method in brief: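 log D at pH 7.4 measured by potentiometric titration on a Gemini Profiler.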

Heat shock protein HSP90 [7] = target: T1, Heat shock protein HSP90; experiment: Binding affinity to recombinant […] HSP90 N-terminal domain (9 to 236 residues) (unknown origin) expressed in Escherichia coli BL21 (DE3) by isothermal calorimetric method
Method in brief: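 ITC: 50 µM Hsp90 in the cell and 300 µM compound in the syringe, both in 20 mM Tris-HCl, 150 mM NaCl, pH 7.4. Nineteen injections at 180 s intervals with stirring at 1000 rpm.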

HCT-116 = experiment: Antiproliferative activity against human HCT116 cells measured after 72 hrs by CCK8 assay; type: functional, cell-based; conditions: HCT-116, 72 h; method in brief: as §1

Row | Structure (SMILES) | inhibition [1] [%] | other results
1 | COC(=O)CN(c1ccc(Nc2ccnc(N3CCNCC3)n2)cc1)S(=O)(=O)c1c(C)cc(C)cc1C | 95.5 | IC50 (Heat shock protein HSP90 [2]): > 100 µM; ΔTm (Heat shock protein HSP90 [3]): 3.53 °C; Papp [4]: 101 ×10⁻⁶ cm/s; Kd (Heat shock protein HSP90 [5]): 1.97 µM; IC50 (A549): 43.3 µM; IC50 (L02): > 50 µM; logD [6]: 2.63; Kd (Heat shock protein HSP90 [7]): 1.73 µM; IC50 (HCT-116): 6.25 µM
2 | CCN(CC)c1nccc(Nc2ccc(N(CC(=O)OC)S(=O)(=O)c3c(C)cc(C)cc3C)cc2)n1 | < 50 | 
3 | CNc1nccc(Nc2ccc(N(CC(=O)O)S(=O)(=O)c3c(C)cc(C)cc3C)cc2)n1 | < 50 | 
4 | Cc1cc(C)c(S(=O)(=O)N(Cc2ccc(C(C)C)cc2)c2ccc(Nc3ccnc(N4CCCC4)n3)cc2)c(C)c1 | < 50 | 
5 | COc1ccc(CN(c2ccc(Nc3ccnc(N4CCCC4)n3)cc2)S(=O)(=O)c2c(C)cc(C)cc2C)cc1 | < 50 | 
6 | Cc1cc(C)c(S(=O)(=O)N(CC(=O)O)c2ccc(Nc3ccnc(N4CCN(C)CC4)n3)cc2)c(C)c1 | 71.1 | 
7 | CNc1nccc(Nc2ccc(N(CC(=O)OC)S(=O)(=O)c3c(C)cc(C)cc3C)cc2)n1 | < 50 | 
8 | Cc1cc(C)c(S(=O)(=O)N(Cc2ccc(C(=O)O)cc2)c2ccc(Nc3ccnc(N4CCCC4)n3)cc2)c(C)c1 | 52.8 | 
9 | Cc1cc(C)c(S(=O)(=O)N(CC#N)c2ccc(Nc3ccnc(N4CCNCC4)n3)cc2)c(C)c1 | 64.3 | IC50 (Heat shock protein HSP90 [2]): > 100 µM; ΔTm (Heat shock protein HSP90 [3]): 1.1 °C; Papp [4]: 61.5 ×10⁻⁶ cm/s; logD [6]: 2.01

The next lines start with results.

Row | inhibition [1] [%] | Structure (SMILES) | other results
10 | 41.8 | COc1ccc(OC)c(S(=O)(=O)Nc2ccc(Nc3ccnc(N4CCCC4)n3)cc2)c1 | 
11 | 66 | Cc1cc(C)c(S(=O)(=O)Nc2ccc(Nc3ccnc(N4CCCC4)n3)cc2)c(C)c1 | 
12 | 56.3 | COc1cc(S(=O)(=O)Nc2ccc(Nc3ccnc(N4CCCC4)n3)cc2)c(C)cc1C | Papp [4]: 65.9 ×10⁻⁶ cm/s; Kd (Heat shock protein HSP90 [5]): 21.1 µM; logD [6]: 4.82
13 | 36.2 | COc1ccc(S(=O)(=O)Nc2ccc(Nc3ccnc(N4CCCC4)n3)cc2)c(OC)c1 | 
14 | 65.4 | COC(=O)CN(c1ccc(Nc2ccnc(N3CCCC3)n2)cc1)S(=O)(=O)c1c(C)cc(C)cc1C | 
15 | 79.1 | COC(=O)CN(c1ccc(Nc2ccnc(N3CCCCC3)n2)cc1)S(=O)(=O)c1c(C)cc(C)cc1C | 
16 | < 50 | Cc1cc(C)c(S(=O)(=O)N(CC(N)=O)c2ccc(Nc3ccnc(N4CCCC4)n3)cc2)c(C)c1 | 
17 | < 20 | O=S(=O)(Nc1ccc(Nc2ccnc(N3CCCC3)n2)cc1)c1ccc(C(F)(F)F)cc1 | 
18 | < 50 | COC(=O)CN(c1ccc(Nc2ccnc(N3CCCCCC3)n2)cc1)S(=O)(=O)c1c(C)cc(C)cc1C | 
